Legend:
Type in all cases: functional
Nakaseomyces glabratus [1] = test: Antifungal activity against fluconazole-resistant Candida glabrata DSY2271 increase expressing of CgCDR2 genes after 24 hrs by visually and spectrophotometric analysis; conditions: DSY2271, 24 h
In short: (§1)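 Endpoint is MIC90, in μg/mL, read at 24 h by both visual inspection and spectrophotometry.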

Pichia kudriavzevii = test: Antifungal activity against wild type Candida krusei ATCC 14243 after 24 hrs by visually and spectrophotometric analysis; conditions: ATCC 14243, 24 h
Clavispora lusitaniae [2] = test: Antifungal activity against Candida lusitaniae ATCC 200950 after 24 hrs by visually and spectrophotometric analysis; conditions: ATCC 200950, 24 h
In short: (§2)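 Read-out is MIC90 in μg/mL, scored at 24 h both by eye and spectrophotometrically. The panel is Candida isolates that earlier reports describe as amphotericin B-resistant, with amphotericin B run alongside as the reference drug.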

Candida parapsilosis = test: Antifungal activity against wild type Candida parapsilosis ATCC 34136 after 24 hrs by visually and spectrophotometric analysis; conditions: Lodderomyces parapsilosis, ATCC 34136, 24 h
Candida albicans [3] = test: Antifungal activity against fluconazole-resistant Candida albicans DSY296 harboring ERG11 gene mutant and increase expressing of CDR1 and CDR2 genes after 24 hrs by visually and spectrophotometric analysis; conditions: DSY296, 24 h; in short: as §1
Candida tropicalis [4] = test: Antifungal activity against Candida tropicalis ATCC 200956 after 24 hrs by visually and spectrophotometric analysis; conditions: ATCC 200956, 24 h; in short: as §2
Candida albicans [5] = test: Antifungal activity against fluconazole-resistant Candida albicans DSY284 harboring ERG11 gene mutant and increase expressing of CDR1 and CDR2 genes after 24 hrs by visually and spectrophotometric analysis; conditions: DSY284, 24 h; in short: as §1
Candida albicans [6] = test: Antifungal activity against fluconazole-resistant Candida albicans DSY735 expressing high level of CDR1 and CDR2 genes after 24 hrs by visually and spectrophotometric analysis; conditions: DSY735, 24 h; in short: as §1
Clavispora lusitaniae [7] = test: Antifungal activity against Candida lusitaniae ATCC 200952 after 24 hrs by visually and spectrophotometric analysis; in short: as §2
Clavispora lusitaniae [8] = test: Antifungal activity against Candida lusitaniae ATCC 200953 after 24 hrs by visually and spectrophotometric analysis; in short: as §2
Kluyveromyces marxianus = test: Antifungal activity against wild type Candida kefyr after 24 hrs by visually and spectrophotometric analysis
Clavispora lusitaniae [9] = test: Antifungal activity against Candida lusitaniae ATCC 60247 after 24 hrs by visually and spectrophotometric analysis; conditions: ATCC 60247, 24 h; in short: as §2
Nakaseomyces glabratus [10] = test: Antifungal activity against fluconazole-resistant Candida glabrata DSY754 increase expressing of CgCDR1 gene after 24 hrs by visually and spectrophotometric analysis; conditions: DSY754, 24 h; in short: as §1
[11] = test system: Meyerozyma guilliermondii; test: Antifungal activity against wild type Candida guilliermondii after 24 hrs by visually and spectrophotometric analysis
Nakaseomyces glabratus [12] = test: Antifungal activity against fluconazole-resistant Candida glabrata DSY756 increase expressing of CgCDR1, CgCDR2, and CgSNQ2 genes after 24 hrs by visually and spectrophotometric analysis; conditions: DSY756, 24 h; in short: as §1
Candida albicans [13] = test: Antifungal activity against Candida albicans ATCC 200955 after 24 hrs by visually and spectrophotometric analysis; conditions: ATCC 200955, 24 h; in short: as §1
Candida albicans [14] = test: Antifungal activity against wild type Candida albicans ATCC 60193 after 24 hrs by visually and spectrophotometric analysis; conditions: ATCC 60193, 24 h
Clavispora lusitaniae [15] = test: Antifungal activity against Candida lusitaniae ATCC 24348 after 24 hrs by visually and spectrophotometric analysis; conditions: ATCC 24348, 24 h; in short: as §2
Candida albicans [16] = test: Antifungal activity against fluconazole-resistant Candida albicans DSY751 harboring ERG11 gene mutant and increase expressing of MDR1 gene after 24 hrs by visually and spectrophotometric analysis; conditions: DSY751, 24 h; in short: as §1
Candida albicans [17] = test: Antifungal activity against fluconazole-resistant Candida albicans DSY348 harboring ERG11 gene mutant and increase expressing of CDR1 and CDR2 genes after 24 hrs by visually and spectrophotometric analysis; conditions: DSY348, 24 h; in short: as §1
Nakaseomyces glabratus [18] = test: Antifungal activity against fluconazole-resistant Candida glabrata DSY2254 increase expressing of CgCDR1 and CgCDR2 genes after 24 hrs by visually and spectrophotometric analysis; conditions: DSY2254, 24 h; in short: as §1
Candida albicans [19] = test: Antifungal activity against fluconazole-resistant Candida albicans DSY775 harboring ERG11 gene mutant and increase expressing of CDR1 and CDR2 genes after 24 hrs by visually and spectrophotometric analysis; conditions: DSY775, 24 h; in short: as §1
Clavispora lusitaniae [20] = test: Antifungal activity against Candida lusitaniae ATCC 200951 after 24 hrs by visually and spectrophotometric analysis; in short: as §2
Candida albicans [21] = test: Antifungal activity against fluconazole-resistant Candida albicans DSY289 harboring ERG11 gene mutant and increase expressing of CDR1 and CDR2 genes after 24 hrs by visually and spectrophotometric analysis; conditions: DSY289, 24 h; in short: as §1
Candida albicans [22] = test: Antifungal activity against fluconazole-resistant Candida albicans DSY292 harboring ERG11 gene mutant and increase expressing of MDR1 gene after 24 hrs by visually and spectrophotometric analysis; conditions: DSY292, 24 h; in short: as §1
Nakaseomyces glabratus [23] = test: Antifungal activity against fluconazole-resistant Candida glabrata DSY530 increase expressing of CgCDR1 gene after 24 hrs by visually and spectrophotometric analysis; conditions: DSY530, 24 h; in short: as §1
Candida tropicalis [24] = test: Antifungal activity against wild type Candida tropicalis after 24 hrs by visually and spectrophotometric analysis
Nakaseomyces glabratus [25] = test: Antifungal activity against wild type Candida glabrata after 24 hrs by visually and spectrophotometric analysis

| Compound | MIC90 (Nakaseomyces glabratus [1]) | MIC90 (Pichia kudriavzevii) | MIC90 (Clavispora lusitaniae [2]) | MIC90 (Candida parapsilosis) | MIC90 (Candida albicans [3]) | MIC90 (Candida tropicalis [4]) | MIC90 (Candida albicans [5]) | MIC90 (Candida albicans [6]) | MIC90 (Clavispora lusitaniae [7]) | MIC90 (Clavispora lusitaniae [8]) | MIC90 (Kluyveromyces marxianus) | MIC90 (Clavispora lusitaniae [9]) | MIC90 (Nakaseomyces glabratus [10]) | MIC90 [11] | MIC90 (Nakaseomyces glabratus [12]) | MIC90 (Candida albicans [13]) | MIC90 (Candida albicans [14]) | MIC90 (Clavispora lusitaniae [15]) | MIC90 (Candida albicans [17]) | MIC90 (Nakaseomyces glabratus [18]) | other results |
| --- | --- | --- | --- | --- | --- | --- | --- | --- | --- | --- | --- | --- | --- | --- | --- | --- | --- | --- | --- | --- | --- |
| C/C=C/CNC(=N)NCCCCCCCCN1CCCCOC(=O)CCNC(=N)NC1=O.O=C(O)C(F)(F)F | 64 µg/mL | 64 µg/mL | 8 µg/mL | 32 µg/mL | 16 µg/mL | 16 µg/mL | 16 µg/mL | 8 µg/mL | 4 µg/mL | 8 µg/mL | 32 µg/mL | 4 µg/mL | 64 µg/mL | 32 µg/mL | 128 µg/mL | 8 µg/mL | 32 µg/mL | 4 µg/mL | 8 µg/mL | 128 µg/mL | MIC90 (Candida albicans [16]): 16 µg/mL; MIC90 (Candida albicans [19]): 16 µg/mL; MIC90 (Clavispora lusitaniae [20]): 4 µg/mL; MIC90 (Candida albicans [21]): 8 µg/mL; MIC90 (Candida albicans [22]): 16 µg/mL; MIC90 (Nakaseomyces glabratus [23]): 64 µg/mL; MIC90 (Candida tropicalis [24]): 32 µg/mL; MIC90 (Nakaseomyces glabratus [25]): 64 µg/mL |
| C=CCNC(=N)NCCCCCCCCN1CCCCCCCCNC(=N)NC1=O.O=C(O)C(F)(F)F | 32 µg/mL | 0.5 µg/mL | 2 µg/mL | 4 µg/mL | 2 µg/mL | 1 µg/mL | 1 µg/mL | 1 µg/mL | 2 µg/mL | 4 µg/mL | 4 µg/mL | 2 µg/mL | 32 µg/mL | 2 µg/mL | 16 µg/mL | 1 µg/mL | 1 µg/mL | 1 µg/mL | 1 µg/mL | 32 µg/mL | MIC90 (Candida albicans [19]): 2 µg/mL; MIC90 (Clavispora lusitaniae [20]): 2 µg/mL; MIC90 (Candida albicans [21]): 1 µg/mL; MIC90 (Candida albicans [22]): 2 µg/mL; MIC90 (Nakaseomyces glabratus [23]): 16 µg/mL; MIC90 (Candida tropicalis [24]): 0.5 µg/mL; MIC90 (Nakaseomyces glabratus [25]): 32 µg/mL |
| N=C(NCCCCCCCCN1CCCCCCCCNC(=N)NC1=O)NCC1CC1.O=C(O)C(F)(F)F | 16 µg/mL | 4 µg/mL | 4 µg/mL | 2 µg/mL | 2 µg/mL | 2 µg/mL | 1 µg/mL | 1 µg/mL | 1 µg/mL | 2 µg/mL | 4 µg/mL | 4 µg/mL | 16 µg/mL | 2 µg/mL | 16 µg/mL | 1 µg/mL | 1 µg/mL | 2 µg/mL | 2 µg/mL | 32 µg/mL | MIC90 (Candida albicans [16]): 2 µg/mL; MIC90 (Candida albicans [19]): 2 µg/mL; MIC90 (Clavispora lusitaniae [20]): 2 µg/mL; MIC90 (Candida albicans [21]): 1 µg/mL; MIC90 (Candida albicans [22]): 2 µg/mL; MIC90 (Nakaseomyces glabratus [23]): 16 µg/mL; MIC90 (Candida tropicalis [24]): 0.5 µg/mL; MIC90 (Nakaseomyces glabratus [25]): 16 µg/mL |
| C/C=C/CNC(=N)NCCCCCCCCN1CCCCOc2ccccc2CNC(=N)NC1=O.O=C(O)C(F)(F)F | 64 µg/mL | 32 µg/mL | 8 µg/mL | 8 µg/mL | 16 µg/mL | 16 µg/mL | 16 µg/mL | 8 µg/mL | 8 µg/mL | 16 µg/mL | 4 µg/mL | 16 µg/mL | 64 µg/mL | 16 µg/mL | 64 µg/mL | 8 µg/mL | 16 µg/mL | 8 µg/mL | 8 µg/mL | 64 µg/mL | MIC90 (Candida albicans [16]): 16 µg/mL; MIC90 (Candida albicans [19]): 16 µg/mL; MIC90 (Clavispora lusitaniae [20]): 8 µg/mL; MIC90 (Candida albicans [21]): 8 µg/mL; MIC90 (Candida albicans [22]): 16 µg/mL; MIC90 (Nakaseomyces glabratus [23]): 64 µg/mL; MIC90 (Candida tropicalis [24]): 8 µg/mL; MIC90 (Nakaseomyces glabratus [25]): 64 µg/mL |
| C/C=C/CNC(=N)NCCCCCCCCN1CCCCCOc2ccccc2CNC(=N)NC1=O.O=C(O)C(F)(F)F | 8 µg/mL | 8 µg/mL | 2 µg/mL | 2 µg/mL | 4 µg/mL | 4 µg/mL | 2 µg/mL | 2 µg/mL | 2 µg/mL | 4 µg/mL | 4 µg/mL | 4 µg/mL | 16 µg/mL | 2 µg/mL | 8 µg/mL | 1 µg/mL | 4 µg/mL | 2 µg/mL | 2 µg/mL | 16 µg/mL | MIC90 (Candida albicans [16]): 4 µg/mL; MIC90 (Candida albicans [19]): 4 µg/mL; MIC90 (Clavispora lusitaniae [20]): 2 µg/mL; MIC90 (Candida albicans [21]): 2 µg/mL; MIC90 (Candida albicans [22]): 4 µg/mL; MIC90 (Nakaseomyces glabratus [23]): 8 µg/mL; MIC90 (Candida tropicalis [24]): 2 µg/mL; MIC90 (Nakaseomyces glabratus [25]): 8 µg/mL |
